Experimental data: paper PMC7571425 (Antiviral Research, 2020)
Like-named read-outs stand apart in the source and are kept apart here.

Legend:
[1] = Cytotoxicity in mock-infected Vero E6 cells; assay type: cell-based; conditions: African green monkey
[2] = tested on: SARS-CoV-2; test: Image-based; assay type: cell-based, SARS-CoV-2 (hCoV/Korea/KCDC-03/2020); conditions: Severe acute respiratory syndrome coronavirus 2, 48 h, MOI 2.5, 48 h post-infection
[3] = Cell viability assay; assay type: cell-based; conditions: human
In short: (§1)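 Cardiomyocytes were differentiated from H9 hESCs or CMC-hiPSC-011 hiPSCs (CHIR99021, then Wnt inhibitor C59; lactate selection days 10–15). They were exposed to graded drug concentrations (DMSO stocks) for 24 h or 48 h. Viability was read by MTS, absorbance 490 nm. CC50 came from four-parameter nonlinear regression. Mean ± SD of at least two independent experiments in triplicate.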

[4] = tested on: SARS-CoV-2; assay type: cell-based; conditions: for reduction in SARS-CoV-2 titers: 33 μM
[5] = tested on: hiPSC-CMs
[6] = tested on: hPSC-CMs; test: Electrophysiological characterization of hPSC-CMs; assay type: cell-based, human; conditions: for repolarization: dofetilide 10 nM, E4031 30 nM
[7] = tested on: SARS-CoV-2; test: CPE-based antiviral assay in Vero E6 cells; assay type: cell-based, SARS-CoV-2 (hCoV/Korea/KCDC-03/2020)
[8] = Cell viability assay; assay type: cell-based; conditions: human; remark: listed apart in the source
In short: as §1

[9] = tested on: SARS-CoV-2; test: RT-qPCR of intracellular SARS-CoV-2 RNA in hPSC-CMs; assay type: cell-based; conditions: 0.3 μM and 1 μM
[10] = biological target: hERG currents (Homo sapiens, UniProt Q12809); test: cell-based
Sequence of hERG currents (Q12809 whole entry): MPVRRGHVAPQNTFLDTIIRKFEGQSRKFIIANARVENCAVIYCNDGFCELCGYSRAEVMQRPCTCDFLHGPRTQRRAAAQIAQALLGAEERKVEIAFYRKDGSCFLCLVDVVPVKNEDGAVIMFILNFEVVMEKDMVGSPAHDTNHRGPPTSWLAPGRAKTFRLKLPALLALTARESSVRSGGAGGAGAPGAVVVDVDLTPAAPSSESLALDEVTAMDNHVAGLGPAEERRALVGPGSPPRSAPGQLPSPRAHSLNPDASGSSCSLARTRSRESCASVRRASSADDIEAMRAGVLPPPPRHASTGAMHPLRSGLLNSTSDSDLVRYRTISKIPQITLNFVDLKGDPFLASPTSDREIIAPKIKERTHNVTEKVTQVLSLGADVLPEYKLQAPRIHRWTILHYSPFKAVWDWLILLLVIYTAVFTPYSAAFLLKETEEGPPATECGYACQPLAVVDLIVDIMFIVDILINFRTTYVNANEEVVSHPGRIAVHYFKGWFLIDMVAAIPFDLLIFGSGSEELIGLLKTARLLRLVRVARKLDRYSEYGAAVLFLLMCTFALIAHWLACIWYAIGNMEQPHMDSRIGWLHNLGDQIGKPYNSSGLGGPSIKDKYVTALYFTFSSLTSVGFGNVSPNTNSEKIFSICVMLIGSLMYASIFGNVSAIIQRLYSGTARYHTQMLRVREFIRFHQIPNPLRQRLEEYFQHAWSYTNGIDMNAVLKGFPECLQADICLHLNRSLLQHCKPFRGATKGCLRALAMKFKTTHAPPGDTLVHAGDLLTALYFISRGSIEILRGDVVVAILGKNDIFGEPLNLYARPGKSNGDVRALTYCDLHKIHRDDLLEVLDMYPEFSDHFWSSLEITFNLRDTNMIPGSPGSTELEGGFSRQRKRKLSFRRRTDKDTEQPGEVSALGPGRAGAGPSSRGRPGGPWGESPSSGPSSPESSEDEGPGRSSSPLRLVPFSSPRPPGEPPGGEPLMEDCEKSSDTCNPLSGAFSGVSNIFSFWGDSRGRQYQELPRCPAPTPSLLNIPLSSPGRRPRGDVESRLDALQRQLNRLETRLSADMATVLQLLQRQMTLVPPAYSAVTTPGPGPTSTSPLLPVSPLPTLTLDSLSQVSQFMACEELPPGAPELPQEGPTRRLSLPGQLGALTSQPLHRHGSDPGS

[11] = hESC-CMs (human embryonic stem cell-derived cardiomyocytes)

CCN(CC)CCCC(C)Nc1ccnc2cc(Cl)ccc12 (centres unmarked) [Chloroquine]
CC50 at 72 h [1]: > 100 µM | EC50 ([2]; hESC-CMs): 27.9 µM | EC90 ([2]; hESC-CMs): > 84.9 µM | EC50 ([2]; hiPSC-CMs): 12.1 µM | EC90 ([2]; hiPSC-CMs): 24.1 µM | CC50 at 48 h [3, 11]: 84.9 µM | infectious viral particle production ([4]; hESC-CMs and hiPSC-CMs, highest tested concentration): complete suppression | reduction in SARS-CoV-2 titers ([4]; hESC-CMs): 2.3 log10 PFU/ml | effect on viral titers ([4]; hPSC-CMs, 11 μM): did not affect | reduction in SARS-CoV-2 titers ([4]; hiPSC-CMs): 0.3 log10 PFU/ml | Na+ peak amplitude and T-wave ([5]; 30 min exposure): pronounced reduction of Na^+ peak amplitude and T-wave flattening | field potential duration (FPD) ([5]; 30 min exposure): increased the field potential duration (FPD) of hiPSC-CMs in a dose-dependent manner

Cc1cccc(CCN2CCC(C(=O)c3ccc(NS(C)(=O)=O)cc3)CC2)n1 [E4031]
repolarization [6]: significantly delayed

NC(=O)c1nc(F)c[nH]c1=O [Favipiravir (T-705), favipiravir]
in vitro antiviral activity against SARS-CoV-2 [7]: no apparent in vitro antiviral activity

CCN(CCO)CCCC(C)Nc1ccnc2cc(Cl)ccc12 (centres unmarked) [Hydroxychloroquine, hydroxychloroquine]
CC50 at 72 h [1]: 76.1 µM

CCC(CC)COC(=O)[C@H](C)N[P@](=O)(OC[C@H]1O[C@@](C#N)(c2ccc3c(N)ncnn23)[C@H](O)[C@@H]1O)Oc1ccccc1 [Remdesivir]
selectivity index (SI) ([7]; CC50/EC50): > 50 | CC50 at 72 h [1]: > 100 µM | EC50 ([2]; hESC-CMs): 0.6 µM | EC90 ([2]; hESC-CMs): 1.3 µM | EC50 ([2]; hiPSC-CMs): 0.2 µM | EC90 ([2]; hiPSC-CMs): 0.33 µM | CC50 at 24 h [3, 11]: 17.7 µM | CC50 at 48 h [3, 11]: 10.2 µM | CC50 ([3]; hPSC-CMs (hESC-CMs and hiPSC-CMs)): 10.2 to 39.4 µM | CC50 at 24 h [8]: 39.4 µM | CC50 at 48 h [8]: 15.6 µM | viral particle production ([4]; hESC-CMs and hiPSC-CMs, 0.3 μM and 1 μM remdesivir): Complete suppression | reduction of viral titer ([4]; hPSC-CMs, 0.1 μM): minimal reduction | intracellular viral mRNA synthesis [9]: complete inhibition | concentration that reduced Na+ peak amplitudes and spontaneous beating rates, followed by complete cessation of spontaneous beating ([5]; 30 min exposure): ≥ 30 µM | field potential duration (FPD) ([5]; 30 min exposure): dose-dependent prolongations of FPD | Early afterdepolarizations (EADs) and delayed afterdepolarizations (DADs) ([5]; data not shown): not detected | IC50 [10]: > 100 µM

CN(CCOc1ccc(NS(C)(=O)=O)cc1)CCc1ccc(NS(C)(=O)=O)cc1 [dofetilide]
repolarization [6]: significantly delayed

CC(C)NCC(O)c1ccc(O)c(O)c1 (centres unmarked) [isoprenaline]
rate of AP ([6]; 100 nM): substantially increased
